Laboratory results published in ChEMBL document CHEMBL1121534, “Synthesis and biological activity of 5-(4-chlorobenzoyl)-4-(hydroxymethyl)-1-methyl-1H-pyrrole-2-acetic acid, a major metabolite of zomepirac sodium” (J Med Chem, 1980).
Calls of active or inactive are those of the source. The calls are words filed in the database; no cut-off is given here.

How the values were obtained:
[1] = species on record: Homo sapiens; experiment: Tested for in vitro inhibition of collagen-induced aggregation of human platelets; type: functional
[2] = tested on: Rattus norvegicus; experiment: Tested for analgesic activity in acetylcholine-induced body constriction assay. Not Active (NA) upto 100 mg/kg peroral dose; type: functional, organism-based; parameters: dose 100 mg/kg
[3] = tested on: Rattus norvegicus; experiment: Tested for effective dose in rat adjuvant-induced polyarthritis (AA) test in III phase. Not Active (NA) up to 125 mg/kg peroral dose; type: functional, organism-based; parameters: dose 125 mg/kg
[4] = tested on: Rattus norvegicus; experiment: Tested for effective dose in rat adjuvant-induced polyarthritis (AA) test in II phase. Not Active (NA) up to 125 mg/kg peroral dose; type: functional, organism-based; parameters: dose 125 mg/kg
[5] = species on record: Rattus norvegicus; experiment: Tested for effective dose in rat adjuvant-induced polyarthritis (AA) test in III phase; type: functional
[6] = tested on: Rattus norvegicus; experiment: Tested for ulcerogenic activity by peroral administration in rat; type: functional
In short: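 Rats were given the compound by mouth at doses up to 100 mg/kg, and ulcerogenic activity was assessed.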

[7] = tested on: Rattus norvegicus; experiment: Tested for analgesic activity in acetylcholine-induced body constriction assay by peroral administration; type: functional; conditions: po
[8] = species on record: Rattus norvegicus; experiment: Tested for effective dose in rat adjuvant-induced polyarthritis (AA) test in II phase; type: functional

Row | Compound | IC50 [1] | ED50 [2] | ED50 [3] | ED50 [4] | ED50 [5] | UD50 [6] | ED50 [7] | ED50 [8]
1 | Cn1c(CC(=O)O)cc(CO)c1C(=O)c1ccc(Cl)cc1 | 529 µM | inactive | inactive | inactive | – | – | – | –
2 | Cc1cc(CC(=O)[O-])n(C)c1C(=O)c1ccc(Cl)cc1.O.O.[Na+] [ZOMEPIRAC SODIUM] | 1.63 µM | – | – | – | 5.67 mg/kg | 13.9 mg/kg | 0.72 mg/kg | 0.72 mg/kg
3 | COc1ccc2c(c1)c(CC(=O)O)c(C)n2C(=O)c1ccc(Cl)cc1 [INDOMETHACIN] | 1.8 µM | – | – | – | – | – | – | –
